bIAP inhibitor = bovine intestinal alkaline phosphatase inhibitors, primary screen, selectivity assay for TNAP inhibitor project, biochemical, bovine IAP, CDP-star luminescence; alkaline phosphatase, intestinal [Bos taurus]; purified bovine IAP, 30 min; inhibition, % at 20 µM; 190,000 tested, under 10 active;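 active = over 50% inhibition of intestinal alkaline phosphatase at 20 µM in the single-dose screen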
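Assay system – bovine IAP enzyme · Quantity – bovine IAP at 1/65,000,000 final dilution · Detection – CDP-star luminescence signal · Times – 30 min reaction at room temperature · Also added – CDP-star substrate at 30 µM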
bIAP activator = bovine intestinal alkaline phosphatase activators, primary screen, biochemical, bovine IAP, CDP-star luminescence; alkaline phosphatase, intestinal [Bos taurus]; purified bovine IAP, 30 min; stronger effect = higher value; fold of DMSO-control signal, blank-subtracted; 200,000 compounds, 0.17% hits; AID 1016, 2008; activation factor at 20 µM;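 active = activation factor of 2 or more at 20 µM, a signal rise over negative controls twice the positive control's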
mIAP inh = inhibitors of mouse IAP, primary screen, biochemical, luminescence, uHTS; 330,000 compounds, 0.2% hits; intestinal alkaline phosphatase [Mus musculus]; purified mouse IAP, CDP-Star luminescence, 30 min; inhibition, % at 10 µM;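 active = inhibition of at least 40% at 10 µM in the primary screen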;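 also: plate controls were DMSO with enzyme for no effect and no enzyme wells for full effect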
mIAP activ = activators of mouse IAP, primary screen, biochemical, luminescence, uHTS; activation factor at 10 µM; 330,000 compounds, 0.24% hits; muIAP, CDP-Star luminescence, 30 min; stronger effect = higher value; 1 = vehicle-only enzyme signal, 0 = enzyme-free wells; AID 2805, 2010;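 active = activation factor of at least 2 at 20 µM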
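Assay system: mouse IAP enzyme; reagent: chemiluminescent substrate CDP-Star; dosing: test compounds delivered from DMSO solution; schedule: 30 min at room temperature; measured by: luminescence from enzymatic CDP-Star hydrolysis; controls: DMSO-only wells and no-enzyme negative control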
hIAP act = human IAP activators, primary screen, biochemical, luminescence, uHTS. 330,000 compounds, 0.16% hits. activation factor at 10 µM. AID 2524, 2010. Intestinal-type alkaline phosphatase (Homo sapiens), P09923. purified human IAP, CDP-Star luminescence, 30 min; stronger effect = higher value; 1 = vehicle-only enzyme, 0 = enzyme-free background;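 active = activation factor of the enzyme at least 2-fold when tested at 20 µM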
Target sequence (P09923 whole entry, looked up): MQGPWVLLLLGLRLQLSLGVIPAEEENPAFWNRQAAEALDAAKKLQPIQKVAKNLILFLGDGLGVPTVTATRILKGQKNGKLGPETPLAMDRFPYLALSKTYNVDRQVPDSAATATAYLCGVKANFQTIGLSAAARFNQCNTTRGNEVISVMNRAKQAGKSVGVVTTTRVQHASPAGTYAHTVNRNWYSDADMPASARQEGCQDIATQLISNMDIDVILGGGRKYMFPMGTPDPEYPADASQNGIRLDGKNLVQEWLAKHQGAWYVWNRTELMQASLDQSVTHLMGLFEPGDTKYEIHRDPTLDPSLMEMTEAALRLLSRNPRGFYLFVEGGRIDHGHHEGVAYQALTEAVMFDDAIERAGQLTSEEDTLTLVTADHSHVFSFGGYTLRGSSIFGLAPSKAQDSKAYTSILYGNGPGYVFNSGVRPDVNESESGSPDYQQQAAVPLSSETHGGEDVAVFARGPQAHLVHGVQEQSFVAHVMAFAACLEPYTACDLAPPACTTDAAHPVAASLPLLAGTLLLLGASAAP
hIAP block = human IAP inhibitors, primary screen, biochemical, luminescence, uHTS. Intestinal-type alkaline phosphatase (Homo sapiens), P09923. purified IAP, CDP-Star luminescence, 30 min. inhibition, % at 10 µM. 330,000 compounds, 0.12% hits. AID 2544, 2010;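 active = inhibition reaching a set limit with compound at 10 µM in the primary screen, cut at about 35% in these data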;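 also: plate controls were DMSO wells with enzyme for no effect and no-enzyme buffer wells for full effect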
mIAP inh conf = inhibitors of mouse IAP, confirmation, biochemical, luminescence, single concentration; shares compounds with mIAP inh; purified mouse IAP, CDP-Star luminescence, 30 min; inhibition, % at 10 µM; 11,000 compounds, 4.7% hits; AID 434971, 2010;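 active = inhibition of at least 40% at 10 µM in either of the two replicates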;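 also: plate controls were DMSO wells with enzyme for no effect and buffer wells lacking enzyme for full effect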
Active calls of the source: *; i = inactive; · = not tested or not shown. Only some compounds are listed: those with a hit (about 0.79% of all), similar ones and a draw of the others.

SMILES | bIAP inhibitor | bIAP activator | mIAP inh | mIAP activ | hIAP act | hIAP block | mIAP inh conf
Cn1c(=O)c2c(nc(NC3CCCCC3)n2CC(=O)C23CC4CC(CC(C4)C2)C3)n(C)c1=O | -1 | 1 | -100 | 2* | 1.2 | -23 | -465
Cc1cccc(NC(=O)NC2CCCCCCC2)c1 | · | · | -118 | 2.2* | 1.3 | -35 | -145
Cc1nc(SCC(=O)c2ccc(F)c(F)c2)[nH]c(=O)c1Oc1ccc(F)cc1 | · | · | 15 | 0.85 | 0.98 | 2 | ·
O=C(NN1C(=O)/C(=C\c2ccc(O)c([N+](=O)[O-])c2)SC1=S)c1ccccc1Cl | · | · | 44* | 0.56 | 0.82 | 18 | 49*
COc1ccc(CNC(=O)c2cc(-c3ccccc3O)n[nH]2)cc1 | -5 | 1 | -54 | 1.5 | 0.94 | 6 | ·
CC(C)NC(=O)Nc1ccc2c(c1)C(=O)N([C@H](C)CO)C[C@H](C)[C@@H](CN(C)S(=O)(=O)c1cccs1)O2 | · | · | -42 | 1.4 | 0.98 | 2 | ·
O=C(Nc1ccc(Cl)c(Cl)c1)Nc1cc(C(=O)N2CCOCC2)ccc1N1CCCCC1 | · | · | i | 10* | 1.8 | -82 | -167
Cc1ccc(NC(=O)c2ccccc2SCC(=O)N2CCCC2)cc1S(=O)(=O)N(C)C | · | · | -1 | 1 | 1.2 | -16 | ·
CC(C)CN(C(=O)CCCOc1ccc(Cl)cc1Cl)c1c(N)n(Cc2ccccc2)c(=O)[nH]c1=O | · | · | -8 | 1.1 | 1.3 | -27 | ·
C=C1CCN([C@@H](Cc2ccccc2)C(=O)NC2CCN(Cc3ccccc3)CC2)S(=O)(=O)c2ccccc21 | · | · | -8 | 1.1 | 0.88 | 12 | ·
CC(=O)c1sc(C(=O)O)c(-c2ccco2)c1-c1ccco1 | · | · | 55* | 0.45 | 0.96 | 4 | 64*
CCOc1cc(/C=C2\SC(=S)N(Nc3ccccc3)C2=O)ccc1O | 6 | 0.9 | 44* | 0.56 | 1.1 | -12 | 47*
CCc1ccccc1NC(=O)NC1CC2CCC(C1)N2Cc1cccs1 (configuration not stated) | -17 | 1.2 | -22 | 1.2 | 1 | -4 | ·
CC(C)(C)c1nc(NC(=O)Nc2ccccc2)sc1Br | -2 | 1 | -192 | 2.9* | 0.95 | 5 | -112
C#CCOCCOCCOCCNc1nc(N2CCN(C(=O)CCCCCCCCCCNC(=O)[C@@H](CCC(=O)O)n3cc(CCCCCN)nn3)CC2)nc(N2CCN(C(=O)CCCCCCCCCCNC(=O)[C@H]([C@@H](C)CC)n3cc(CCCCCN)nn3)CC2)n1 | · | · | -120 | 2.2* | 1 | -2 | -176
O=C(CSc1ccccn1)NC1CCCC1 | -30 | 1.3 | 0 | 1 | 0.85 | 15 | ·
COCCn1c(CN2CCN(C(=O)c3ccco3)CC2)nc2c1c(=O)n(C)c(=O)n2C | · | · | -10 | 1.1 | 1 | -2 | ·
FC(F)Oc1ccc(NC(=S)NC2CCSc3ccccc32)cc1 (configuration not stated) | · | · | -406 | 5.1* | 1.5 | -46 | -175
CCN1C(=O)[C@@H]2[C@H](C1=O)[C@@H]1CC(C(=O)OC)=C[C@@H](C(=O)OC)C3C1=C(C(=O)C3(CC)CC)[C@@H]2C (some centres not stated) | · | · | -4 | 1 | 0.92 | 8 | ·
CCOC(=O)c1ccc(N2CCN(c3ccccc3F)CC2)c(NC(=O)Nc2cccc(OC)c2)c1 | -20 | 1.2 | i | 8.6* | 1.7 | -72 | -362
Cc1ccc(NC(=O)NC2(C(=O)NCc3ccccc3)CCCCC2)cc1 | 8 | 0.9 | -175 | 2.7* | 0.81 | 20 | -131
O=C(CCc1c[nH]c2ccccc12)OCc1cccc([N+](=O)[O-])c1 | · | · | -1 | 1 | 0.89 | 11 | ·
CCOc1ccc(N2CSC3=C(C#N)C(c4ccco4)CC(=O)N3C2)cc1 (configuration not stated) | 2 | 1 | 74* | 0.26 | 1.1 | -9 | 81*
OC[C@@H]1[C@@H](c2ccc(Cl)cc2)C(c2cccc(Cl)c2)=NN1c1ccccc1 | · | · | -133 | 2.3* | · | · | -120
C#CCOCCOCCOCCNc1nc(N2CCN(C(=O)CCCCCCCCCCNC(=O)[C@H]([C@@H](C)CC)n3cc(CCCCN=C(N)N)nn3)CC2)nc(N2CCN(C(=O)CCCCCCCCCCNC(=O)[C@H](CCCCN)n3cc(C[C@@H](C)CC)nn3)CC2)n1 | · | · | -296 | 4* | 1.2 | -20 | i
SMILES | bIAP inhibitor | bIAP activator | mIAP inh | mIAP activ | hIAP act | hIAP block | mIAP inh conf
COCCN=c1scc(-c2ccco2)n1/N=C/c1ccc(O)c(O)c1O | 4 | 1 | 54* | 0.46 | 1.2 | -21 | 53*
Cc1ccsc1/C=C/C1=Cc2c(sc(NC(=O)CSc3n[nH]c(N)n3)c2C#N)C(C)(C)C1 | 17 | 0.8 | 45* | 0.55 | 0.87 | 13 | 64*
CC(=O)Oc1cc2cccc(OC(C)=O)c(=O)c2c(OC(C)=O)c1OC(C)=O | -4 | 1 | 45* | 0.55 | 0.91 | 9 | 49*
O=C1c2cccc(O)c2C(=O)c2c(O)cc(CO)cc21 | · | · | 45* | 0.55 | 0.83 | 17 | 52*
CC(Cc1cccs1)NC(=O)Nc1ccccc1 (configuration not stated) | 26 | 0.7 | -11 | 1.1 | 1 | 0 | ·
Cc1cc(OCC(=O)Nc2cccc(S(=O)(=O)N3CCCC3)c2)ccc1Cl | · | · | -42 | 1.4 | 1.1 | -8 | ·
CCCCC(=O)NC(=S)NNC(=O)CCc1ccccc1 | · | · | 13 | 0.87 | 1.6 | -59 | ·
Nc1ccc(-c2nnn(CC(=O)N3CCCCC3)n2)cc1 | · | · | 1 | 0.99 | 1.1 | -12 | ·
O=C1c2cc(O)c(O)cc2S(=O)(=O)C1c1ccccc1 (configuration not stated) | · | · | 51* | 0.49 | 0.94 | 6 | 62*
COc1cccc(CC(=O)NC2CCSc3ccccc32)c1 (configuration not stated) | · | · | 0 | 0.99 | 0.87 | 13 | ·
Cc1ccccc1NC(=O)CSc1nnnn1C | 2 | 1 | -8 | 1.1 | 1.1 | -6 | ·
CCCCNC(=O)Oc1c(Br)cc2sc(=O)oc2c1Br | · | · | 78* | 0.22 | 1.1 | -12 | 81*
CC(C)c1ccc(NC(=O)Cc2ccc(NC3=NC4CS(=O)(=O)CC4S3)cc2)cc1 (configuration not stated) | · | · | -16 | 1.2 | 0.87 | 13 | ·
O=c1oc2cc([N+](=O)[O-])ccc2nc1/C=C(O)/C=C/c1ccccc1 | · | · | 69* | 0.31 | 1 | 0 | 76*
CCOC(=O)c1cnc(-n2nc(C)cc2C)nc1NNc1nc(-c2ccccc2)cc(-c2ccccc2)n1 | 12 | 0.9 | 11 | 0.89 | 0.94 | 6 | ·
O=C(CCCC(=O)OCC(Cl)=C(Cl)Cl)Nc1ccc(F)cc1 | 9 | 0.9 | 0 | 0.99 | 0.85 | 15 | ·
CC(=O)Nc1ccc(S(=O)(=O)/N=C2/NC(=O)/C(=C\c3ccco3)S2)cc1 | -18 | 1.2 | 46* | 0.54 | 0.95 | 5 | 49*
COc1cc(/C=N/NC(=S)Nc2cccc(Cl)c2C)ccc1OCC(=O)N1CC(C)OC(C)C1 (configuration not stated) | 13 | 0.9 | 1 | 0.99 | 1.2 | -16 | ·
O=C(O)C1=CC[C@@H](c2ccc(Cl)cc2)N(S(=O)(=O)c2ccc(Cl)cc2)[C@H]1c1ccc(Br)cc1 | · | · | 13 | 0.87 | 1.1 | -10 | ·

Assay outcomes deposited in PubChem BioAssay by Sanford-Burnham Center for Chemical Genomics.
